Experimental data reported in ChEMBL document CHEMBL5303300, “EUbOPEN Chemogenomics Library - Multiplex” (2023).
Several values for one entry are separate records, joined by “and”; a condition that tells them apart may be missing. Identical values can stand only once.

Tested on: U2OS
Assay: Multiplex assay against U2OS
Format: toxicity, cell-based
Details: human, number of replicates 2
Outline: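 On a CQ1 microscope at 37°C and 5% CO2, live cells were imaged after compound addition. They had been stained at seeding with Hoechst33342, BioTracker Green Microtubule Cytoskeleton Dye, MitoTracker Red and Annexin V Alexa Fluor 680. CellPathfinder machine-learning gating assigned cells to Hoechst high-intensity objects or normal cells, normal cells to healthy, pyknosed or fragmented nuclei, and pyknosed cells to mitotic or apoptotic. Tubulin, mitochondrial-mass and membrane-permeability phenotypes are per cents of healthy-nucleus cells.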

[1] = 12 h, 1 µM, compound concentration 1 uM
[2] = 12 h, 10 µM, compound concentration 10 uM
[3] = 24 h, 1 µM, compound concentration 1 uM
[4] = 24 h, 10 µM, compound concentration 10 uM
[5] = 48 h, 1 µM, compound concentration 1 uM
[6] = 48 h, 10 µM, compound concentration 10 uM

CSc1cc2c(cc1C(F)(F)F)N(C(=O)Nc1cccnc1)CC2
Population Apoptotic (%) [1]: 33% and 45% | Population Healthy Nuclei (%) [1]: 61% and 90% | Population Hoechst High Intensity Objects (%) [1]: 0% | Population Membrane Permeable-Phenotype (%) [1]: 0% and 2% | Population Mitochondria Different-Phenotype (%) [1]: 0% and 1% | Population Mitotic Cells (%) [1]: 66% and 54% | Population Normal (%) [1]: 100% | Population Pyknosed Nuclei (%) [1]: 17% and 8% | Population Tubulin-Different-Phenotype (%) [1]: 71% and 84% | Population Apoptotic (%) [2]: 42% and 66% | Population Healthy Nuclei (%) [2]: 82% and 50% | Population Hoechst High Intensity Objects (%) [2]: 0% and 3% | Population Membrane Permeable-Phenotype (%) [2]: 0% and 7% | Population Mitochondria Different-Phenotype (%) [2]: 0% | Population Mitotic Cells (%) [2]: 57% and 33% | Population Normal (%) [2]: 100% and 96% | Population Pyknosed Nuclei (%) [2]: 12% and 11% | Population Tubulin-Different-Phenotype (%) [2]: 94% and 38% | Population Apoptotic (%) [3]: 60% and 26% | Population Healthy Nuclei (%) [3]: 69% and 89% | Population Hoechst High Intensity Objects (%) [3]: 0% | Population Membrane Permeable-Phenotype (%) [3]: 3% and 1% | Population Mitochondria Different-Phenotype (%) [3]: 0% | Population Mitotic Cells (%) [3]: 40% and 73% | Population Normal (%) [3]: 100% | Population Pyknosed Nuclei (%) [3]: 12% and 6% | Population Tubulin-Different-Phenotype (%) [3]: 66% and 84% | Population Apoptotic (%) [4]: 100% and 45% | Population Healthy Nuclei (%) [4]: 66% and 88% | Population Hoechst High Intensity Objects (%) [4]: 2% and 0% | Population Membrane Permeable-Phenotype (%) [4]: 0% and 1% | Population Mitochondria Different-Phenotype (%) [4]: 0% and 1% | Population Normal (%) [4]: 97% and 100% | Population Pyknosed Nuclei (%) [4]: 11% and 7% | Population Tubulin-Different-Phenotype (%) [4]: 58% and 93% | Population Apoptotic (%) [5]: 83% and 46% | Population Fragmented Nuclei (%) [5]: 6% and 2% | Population Healthy Nuclei (%) [5]: 83% and 90% | Population Hoechst High Intensity Objects (%) [5]: 3% and 0% | Population Membrane Permeable-Phenotype (%) [5]: 6% and 1% | Population Mitochondria Different-Phenotype (%) [5]: 0% | Population Normal (%) [5]: 96% and 100% | Population Pyknosed Nuclei (%) [5]: 10% and 6% | Population Tubulin-Different-Phenotype (%) [5]: 67% and 85% | Population Apoptotic (%) [6]: 29% and 42% | Population Fragmented Nuclei (%) [6]: 3% and 10% | Population Healthy Nuclei (%) [6]: 89% and 75% | Population Hoechst High Intensity Objects (%) [6]: 0% and 2% | Population Membrane Permeable-Phenotype (%) [6]: 1% and 0% | Population Mitochondria Different-Phenotype (%) [6]: 0% | Population Mitotic Cells (%) [6]: 70% and 57% | Population Normal (%) [6]: 100% and 98% | Population Pyknosed Nuclei (%) [6]: 7% and 14% | Population Tubulin-Different-Phenotype (%) [6]: 94% and 40%

CCN(CC)C/C=C/C(=O)Nc1cc2c(Nc3ccc(F)c(Cl)c3)ncnc2cc1OCC1CC1
Population Apoptotic (%) [1]: 100% and 80% | Population Healthy Nuclei (%) [1]: 61% and 76% | Population Hoechst High Intensity Objects (%) [1]: 0% | Population Membrane Permeable-Phenotype (%) [1]: 4% and 13% | Population Mitochondria Different-Phenotype (%) [1]: 29% and 21% | Population Mitotic Cells (%) [1]: 0% and 20% | Population Normal (%) [1]: 100% | Population Pyknosed Nuclei (%) [1]: 17% and 16% | Population Tubulin-Different-Phenotype (%) [1]: 58% and 49% | Population Apoptotic (%) [2]: 80% and 91% | Population Fragmented Nuclei (%) [2]: 27% and 10% | Population Healthy Nuclei (%) [2]: 25% and 48% | Population Hoechst High Intensity Objects (%) [2]: 0% and 1% | Population Membrane Permeable-Phenotype (%) [2]: 45% and 31% | Population Mitochondria Different-Phenotype (%) [2]: 45% and 57% | Population Mitotic Cells (%) [2]: 20% and 8% | Population Normal (%) [2]: 100% and 98% | Population Pyknosed Nuclei (%) [2]: 46% and 40% | Population Tubulin-Different-Phenotype (%) [2]: 90% and 95% | Population Apoptotic (%) [3]: 88% and 82% | Population Healthy Nuclei (%) [3]: 58% and 73% | Population Hoechst High Intensity Objects (%) [3]: 0% | Population Membrane Permeable-Phenotype (%) [3]: 10% and 15% | Population Mitochondria Different-Phenotype (%) [3]: 44% and 39% | Population Mitotic Cells (%) [3]: 11% and 17% | Population Normal (%) [3]: 100% and 99% | Population Pyknosed Nuclei (%) [3]: 18% and 23% | Population Tubulin-Different-Phenotype (%) [3]: 51% and 48% | Population Apoptotic (%) [4]: 93% | Population Healthy Nuclei (%) [4]: 11% and 1% | Population Hoechst High Intensity Objects (%) [4]: 1% | Population Mitotic Cells (%) [4]: 6% | Population Normal (%) [4]: 98% | Population Pyknosed Nuclei (%) [4]: 78% and 56% | Population Tubulin-Different-Phenotype (%) [4]: 93% and 100% | Total Cell Count [4]: 133 and 52 | Population Apoptotic (%) [5]: 84% and 98% | Population Healthy Nuclei (%) [5]: 52% and 71% | Population Hoechst High Intensity Objects (%) [5]: 1% and 0% | Population Membrane Permeable-Phenotype (%) [5]: 10% and 12% | Population Mitochondria Different-Phenotype (%) [5]: 34% and 30% | Population Normal (%) [5]: 98% and 100% | Population Pyknosed Nuclei (%) [5]: 23% and 22% | Population Tubulin-Different-Phenotype (%) [5]: 37% and 42% | Population Apoptotic (%) [6]: 100% and 98% | Population Healthy Nuclei (%) [6]: 1% and 7% | Population Hoechst High Intensity Objects (%) [6]: 0% | Population Membrane Permeable-Phenotype (%) [6]: 100% and 88% | Population Mitochondria Different-Phenotype (%) [6]: 100% and 88% | Population Mitotic Cells (%) [6]: 0% and 1% | Population Normal (%) [6]: 100% and 99% | Population Pyknosed Nuclei (%) [6]: 46% and 87% | Population Tubulin-Different-Phenotype (%) [6]: 100% | Total Cell Count [6]: 56 and 120

CC(C)S(=O)(=O)c1ccccc1Nc1nc(N[C@@H]2CCCN(CCCCCCCNC(=O)COc3cccc4c3C(=O)N(C3CCC(=O)NC3=O)C4=O)C2)ncc1Cl (stereo partly specified)
Population Apoptotic (%) [1]: 82% and 80% | Population Fragmented Nuclei (%) [1]: 14% and 8% | Population Healthy Nuclei (%) [1]: 43% and 61% | Population Hoechst High Intensity Objects (%) [1]: 0% and 1% | Population Membrane Permeable-Phenotype (%) [1]: 5% | Population Mitochondria Different-Phenotype (%) [1]: 5% and 6% | Population Mitotic Cells (%) [1]: 17% and 19% | Population Normal (%) [1]: 100% and 98% | Population Pyknosed Nuclei (%) [1]: 41% and 30% | Population Tubulin-Different-Phenotype (%) [1]: 66% and 62% | Population Apoptotic (%) [2]: 85% and 81% | Population Fragmented Nuclei (%) [2]: 11% and 7% | Population Healthy Nuclei (%) [2]: 38% and 61% | Population Hoechst High Intensity Objects (%) [2]: 0% and 5% | Population Membrane Permeable-Phenotype (%) [2]: 81% and 57% | Population Mitochondria Different-Phenotype (%) [2]: 62% and 55% | Population Mitotic Cells (%) [2]: 14% and 18% | Population Normal (%) [2]: 100% and 94% | Population Pyknosed Nuclei (%) [2]: 50% and 31% | Population Tubulin-Different-Phenotype (%) [2]: 100% and 96% | Population Apoptotic (%) [3]: 83% and 87% | Population Fragmented Nuclei (%) [3]: 24% and 14% | Population Healthy Nuclei (%) [3]: 22% and 41% | Population Hoechst High Intensity Objects (%) [3]: 0% and 2% | Population Membrane Permeable-Phenotype (%) [3]: 0% and 5% | Population Mitochondria Different-Phenotype (%) [3]: 0% and 6% | Population Mitotic Cells (%) [3]: 16% and 12% | Population Normal (%) [3]: 100% and 97% | Population Pyknosed Nuclei (%) [3]: 53% and 44% | Population Tubulin-Different-Phenotype (%) [3]: 70% and 87% | Population Apoptotic (%) [4]: 93% and 89% | Population Fragmented Nuclei (%) [4]: 21% and 10% | Population Healthy Nuclei (%) [4]: 19% and 31% | Population Hoechst High Intensity Objects (%) [4]: 0% and 8% | Population Membrane Permeable-Phenotype (%) [4]: 0% and 25% | Population Mitotic Cells (%) [4]: 6% and 10% | Population Normal (%) [4]: 100% and 91% | Population Pyknosed Nuclei (%) [4]: 59% and 58% | Population Tubulin-Different-Phenotype (%) [4]: 40% and 55% | Population Apoptotic (%) [5]: 96% and 95% | Population Healthy Nuclei (%) [5]: 22% and 28% | Population Hoechst High Intensity Objects (%) [5]: 2% and 3% | Population Mitotic Cells (%) [5]: 3% and 4% | Population Normal (%) [5]: 97% and 96% | Population Pyknosed Nuclei (%) [5]: 54% and 63% | Population Tubulin-Different-Phenotype (%) [5]: 90% and 85% | Population Apoptotic (%) [6]: 90% and 97% | Population Fragmented Nuclei (%) [6]: 8% and 22% | Population Healthy Nuclei (%) [6]: 12% and 0% | Population Hoechst High Intensity Objects (%) [6]: 9% and 2% | Population Mitotic Cells (%) [6]: 9% and 2% | Population Normal (%) [6]: 90% and 97% | Population Pyknosed Nuclei (%) [6]: 79% and 77%
